Myeloid diff MLP – promotes myeloid progenitor differentiation; ER-HoxA9 myeloid progenitors, lysozyme-GFP differentiation, flow cytometry; calls only at 10 µM; 360,000 tested, 1% active; AID 624256;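 active = normalized GFP-positive differentiation at or above the plate's own cutoff, the solvent-only control mean plus 3 SD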;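 note: cells exposed to compound for four days before flow analysis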
core dimer inh – blocks dimerization of HCV core protein; TR-FRET GST/Flag-core106 dimerization, 1536-well; inhibition, % at 5 µM; 300,000 tested, 0.33% active; AID 1899;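 active = inhibition above the mean of all tested compounds plus 3 SD, set per screening campaign, cut at about 45% in these data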
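test system = GST/Flag-tagged HCV core106 proteins | probe or stimulus = Eu donor and XL665 acceptor anti-tag antibodies | times = compound-protein-antibody incubation 4 h at 22.5 °C | signal = TR-FRET, excitation 340 nm, emission 617 and 671 nm | measure = percent inhibition of core106 dimerization signal | controls = wells lacking GST-core106 and wells with excess unlabelled core106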
Fh CTSL1 inh – cathepsin L1 inhibition, PFM18AAP counter-screen; recombinant F. hepatica cathepsin L1, Z-Leu-Arg-MCA fluorescence; inhibition, % at 5.96 µM; 300,000 tested, 0.49% active;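 active = inhibition above the mean of all tested compounds plus 3 SD, set per screening campaign, cut at about 17% in these data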;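 note: 0% = plate median of test compound wells and 100% = 1 µM Z-Phe-Ala-diazomethylketone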
PP5 inh – PP5 (human) phosphatase inhibition | inhibition, % at 6.7 µM | purified PP5c, OMFP substrate fluorescence | 320,000 tested, 0.18% active | AID 1987 | P53041;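 active = inhibition above the campaign's mean inhibition across all tested compounds plus 3 SD, cut at about 9.5% in these data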;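 note: 0% = DMSO only and 100% = 100 µM cantharidin control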
Target sequence (P53041 whole entry, looked up): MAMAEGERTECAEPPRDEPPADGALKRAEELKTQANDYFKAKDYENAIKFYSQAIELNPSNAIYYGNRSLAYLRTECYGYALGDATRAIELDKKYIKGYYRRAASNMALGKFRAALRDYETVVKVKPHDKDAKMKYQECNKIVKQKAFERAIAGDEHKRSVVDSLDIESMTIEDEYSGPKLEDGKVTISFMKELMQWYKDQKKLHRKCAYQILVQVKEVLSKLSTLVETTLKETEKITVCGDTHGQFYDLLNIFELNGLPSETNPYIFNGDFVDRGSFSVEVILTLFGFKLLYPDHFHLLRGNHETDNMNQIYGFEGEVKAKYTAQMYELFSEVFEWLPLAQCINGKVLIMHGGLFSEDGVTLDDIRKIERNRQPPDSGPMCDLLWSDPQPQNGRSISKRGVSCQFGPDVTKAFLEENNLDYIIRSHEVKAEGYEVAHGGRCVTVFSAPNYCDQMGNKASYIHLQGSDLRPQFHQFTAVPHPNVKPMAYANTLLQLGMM
PP1 counter – blocks human PP1-alpha phosphatase, a PP5 counter-screen | P62136 | purified PP1alpha, OMFP fluorescence | inhibition, % at 6.7 µM | 320,000 tested, 0.9% active | AID 2235;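 active = inhibition above the mean inhibition of all tested compounds plus 3 SD, computed separately for each screening campaign, cut at about 15% in these data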
NadD inh – blocks S. aureus nicotinate mononucleotide adenylyltransferase; purified NadD enzyme, colorimetric absorbance read-out; inhibition, % at 20 µM; 360,000 tested, 0.78% active; AID 602399; in the data active = inhibition above about 26%
PP1 inh confirm – human PP1 phosphatase inhibition, confirmation; shares compounds with PP1 counter; purified PP1alpha, OMFP substrate fluorescence; inhibition, % at 6.7 µM; 1,900 tested, 52% active; AID 2358;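 active = mean PP1 inhibition above a set limit taken from the earlier primary screen, cut at about 15% in these data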
PP5 inh counter – inhibits human PP5 phosphatase in PP1 counter-screen; shares compounds with PP1 counter; purified PP5c, OMFP fluorescence; inhibition, % at 6.7 µM; 1,900 tested, 4% active;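 active = mean PP5 inhibition over triplicate wells above about 9.5% taken from the earlier PP1 screen, limit read from the data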
Starred values were filed as active, the others as inactive; i = inactive; ? = inconclusive; / = not tested or not shown; + = active, no number; ! = repeats disagree. Only some compounds are listed: those with a hit (about 3.1% of all), similar ones and a draw of the others.

SMILES | Myeloid diff MLP | core dimer inh | Fh CTSL1 inh | PP5 inh | PP1 counter | NadD inh | PP1 inh confirm | PP5 inh counter
Nc1ncnc2c1ncn2[C@@H]1O[C@H](CNS(=O)(=O)C2CC2)[C@@H](O)[C@H]1O | i | / | / | / | / | -1 | / | /
Cc1ccc(NC(=O)C2C3CCC(O3)C2C(=O)O)c(Br)c1 (stereo not given) | i | -5 | -3 | 73* | 67* | -5 | 20* | 28*
Cc1cc2c(s1)c1cnn(CC(=O)NCCc3ccccc3)c(=O)c1n2C | / | 36 | 0 | 1 | 20* | / | 11 | -2
COc1cnc(-c2ccccn2)nc1N(C)c1ccccc1 | ? | 9 | 2 | 5 | 28* | -6 | 28* | -2
O=[N+]([O-])c1ccc(CCNc2cccc3ccccc23)c([N+](=O)[O-])c1 | ? | 12 | 0 | 1 | 25* | 1 | 24* | -2
N#CC1=C2N=C(N)c3c(sc4c3CCCCC4)N2C2=C(C(=O)CCC2)C1c1ccccc1 (stereo not given) | i | 34 | 0 | 4 | 18* | 25 | 6 | -2
CSc1ccccc1NC(=O)CN(C)C(=O)CNC(=O)c1ccc(Oc2ccccc2)cc1 | i | / | / | / | / | -2 | / | /
Cc1sc(NC(=O)C2C3CCC(O3)C2C(=O)O)nc1-c1ccc(CC(C)C)cc1 (stereo not given) | i | 3 | -3 | 79* | 78* | 2 | 35* | 38*
COc1ccc(C(=O)N2CCCC(CCC(=O)NCc3ccccc3F)C2)c(OC)n1 (stereo not given) | i | 2 | -1 | 1 | -2 | 3 | / | /
Cc1cc(NC(c2ccc(Cl)cc2)c2ccc3cccnc3c2O)no1 (stereo not given) | ? | 4 | 2 | 5 | 22* | 8 | 15* | -2
NC(=O)CC(NC(=O)c1ccccc1)c1ccc(N2CCC(N3CCCC3)CC2)c([N+](=O)[O-])c1 (stereo not given) | i | -3 | 0 | 1 | -1 | -8 | / | /
COc1ccc(CNC(=O)CSc2ncnc3nc[nH]c23)cc1 | i | 1 | 0 | 1 | -2 | -2 | / | /
CCc1cccc(C)c1NC(=O)CSc1nc(-c2ccccc2F)nc2nc[nH]c12 | i | -30 | 6 | -1 | 24* | 0 | 16* | -4
Cc1cc(=O)[nH]c(NN=C2CCCCC2C)n1 (stereo not given) | i | / | / | / | / | 0 | / | /
C=CCOc1ccc(Br)cc1/C=C1/SC(=Nc2ccc(C(=O)O)cc2)NC1=O | i | / | / | / | / | 28 | / | /
NC1=NC[C@H](CC2CCCCC2)N1CCc1cc(C(F)(F)F)cc(C(F)(F)F)c1 | i | -8 | 2 | 3 | 18* | 7 | -2 | 3
Cc1cc(NC(=O)c2cc(C)on2)n(-c2ccccc2)n1 | i | -3 | -2 | 1 | 3 | -4 | / | /
CC(=O)Nc1cccc(C(=O)OCC(=O)NNC(=O)c2cccs2)c1 | i | 0 | -5 | -2 | -3 | -3 | / | /
C[C@]12CC[C@H](O)CC1=C[C@H](O)C1C2CC[C@@]2(C)C1CC[C@@]2(O)C#Cc1ccc(CN)cc1 (stereo not given in full) | i | / | / | / | / | 6 | / | /
Cc1[nH]c(C)c(S(=O)(=O)N(Cc2ccccc2)C(C)C)c1C(=O)N1CCCC1 | i | -9 | -5 | 2 | -2 | -6 | / | /
O=S(=O)(NCCNS(=O)(=O)c1cccs1)c1cccs1 | i | -11 | -1 | 3 | 0 | 4 | / | /
O=C(Nc1cccc(C(F)(F)F)c1)c1ccc2nc(-c3ccco3)c(-c3ccco3)nc2c1 | i | 74* | 2 | 1 | 32* | 65* | 11 | 0
CC(C)Cn1c(N)c(C(=O)COC(=O)c2cnc(Cl)c(Cl)c2)c(=O)n(C)c1=O | i | -2 | 2 | -3 | 3 | -2 | / | /
O=C(c1ccc(F)cc1)N1CCN(C(=O)c2cccnc2)CC1 | i | -5 | 2 | 0 | 1 | 4 | / | /
NC(=O)CC(NC(=O)Cc1ccc(Br)cc1)c1ccc(NCCOc2ccccc2)c([N+](=O)[O-])c1 (stereo not given) | i | 12 | -1 | 1 | 20* | -4 | 26* | -4
SMILES | Myeloid diff MLP | core dimer inh | Fh CTSL1 inh | PP5 inh | PP1 counter | NadD inh | PP1 inh confirm | PP5 inh counter
COc1ccc(C)cc1S(=O)(=O)N(CC(=O)N1CCOCC1)Cc1ccccc1 | i | -1 | -1 | 5 | 0 | 0 | / | /
COc1cc(C(=O)NCc2ncccc2C)ccc1OC1CCN(C(C)=O)CC1 | i | -4 | -3 | 0 | 0 | -7 | / | /
NC(=O)CC(NC(=O)c1ccc(Br)cc1)c1ccc(N2CCC(Cc3ccccc3)CC2)c([N+](=O)[O-])c1 (stereo not given) | i | 15 | -1 | -1 | 20* | 8 | 11 | -2
CC1CCN(C(=O)C(Cc2ccccc2)NS(=O)(=O)c2ccc3c(c2)oc(=O)n3C)CC1 (stereo not given) | i | -12 | -1 | -1 | -1 | 6 | / | /
c1ccc(COc2cccc(CN3CCc4ccccc4C3)c2)cc1 | i | -4 | 0 | 1 | 2 | -1 | / | /
CC(C)CN(C(=O)c1ccc2c(c1)OCCO2)c1c(N)n(Cc2ccccc2)c(=O)[nH]c1=O | i | 0 | -2 | 0 | -6 | 7 | / | /
CCOC(=O)c1cnc(-n2cc(C)cn2)nc1NCc1ccc2c(c1)OCO2 | i | 2 | 0 | 2 | 21* | 25 | 65* | 2
CCC(C)(C)NC(=O)C(c1cccn1C)N(Cc1ccc(OC)cc1)C(=O)Cn1nnc2ccccc21 (stereo not given) | i | 14 | -1 | 0 | 30* | -4 | 25* | 2
CN(CC(O)CON=C1c2ccccc2-c2ccccc21)S(=O)(=O)c1ccc(Br)cc1 (stereo not given) | i | 5 | -1 | 3 | 41* | -8 | -2 | -2
C[C@H](CO)N1C[C@H](C)[C@@H](CN(C)C(=O)Nc2ccc(C(F)(F)F)cc2)Oc2ccc(NC(=O)CCC(F)(F)F)cc2C1=O | i | / | / | / | / | -5 | / | /
CCN1CCN(Cc2ccc(NC(=O)c3cc(NC(=O)c4cncc(-c5ccc(C#N)cc5)c4)cc(OC)c3)cc2C(F)(F)F)CC1 | i | 7 | -2 | 5 | 51* | 30 | 15 | 0
Cc1ccc(C(C)C)c(OCc2nn(CC(=O)c3ccc(Cl)cc3)c3[n+]2CCCCC3)c1 | i | -14 | 2 | 3 | 23* | 9 | -18 | -1
CC(C)(C)c1ccc(-c2nn(CCC#N)cc2/C=N/O)cc1 | i | 0 | -4 | 4 | 32* | -3 | 1 | 2
